Screening data (PubChem BioAssay)
Compounds with a hit are over-represented: about 5.5% of the library has one in this group of screens.
Yeast growth inh – reduces growth of yeast BB579 in restrictive medium. S. cerevisiae BB579 growth, OD615, 48 h. inhibition, % at 10 µM. 140,000 compounds, 0.51% hits. AID 804;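 active = inhibition above a set limit, 3 SD over the mean compound inhibition, cut at about 44% in these data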
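System: Saccharomyces cerevisiae DeaD strain BB579, replicative lifespan model yeast | Buffer or medium: Restrictive glucose-based CSMM-D medium | Times: 4 h preincubation and 48 h exposure at 30 °C | Detection: OD615 turbidity measurement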
RAM inhibit – inhibitors of the yeast RAM network; S. cerevisiae dse1pr::URA3 reporter, 5-FOA growth OD615, 2 d; analog-sensitive cbk1-as2 kinase mutant strain; 190,000 compounds, 1.8% hits; inhibition, % at 50 µM;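 active = inhibition above a set limit, 3 SD over mean compound inhibition, cut at about 8.4% in these data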;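 note: 0% = DMSO-only wells with no growth and 100% = 10 µM 1-NA-PP1 full growth; inhibition rescues growth on 5-FOA so higher OD means more RAM inhibition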
WT yeast gro inh – growth inhibition of WT yeast, mitochondrial fusion screen; mitochondrial fusion phenotypic screen, WT strain; inhibition, % at 10 µM; 190,000 compounds, 2.1% hits; in the data active = inhibition above about 58%; tested in S. cerevisiae
Yeast lifespan up – yeast lifespan extension; 130,000 compounds, 0.68% hits; inhibition of the nicotinamide effect, % at 10 µM; S. cerevisiae growth with nicotinamide, OD615; deaD strain in restrictive glucose medium;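 active = inhibition above a set limit, placed 3 SD over the median of all compounds, cut at about 26% in these data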;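 note: 0% = nicotinamide-treated wells and 100% = cells grown without nicotinamide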
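Test system – modified budding yeast, DeaD strain · Compound – single dose 10 µM compound, 0.25% DMSO · Times – culture preincubation 4 h, compound exposure 48 h, both 30 °C · Detection – optical density (absorbance) at 615 nm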
KCC2 mod – KCC2 (human) Cl- transport modulation; Q9H2X9; KCC2 cells, thallium flux FluoZin-2 fluorescence; B-score of Tl+ flux slope (higher = more flux/activation; lower = inhibition) at 10 µM; 190,000 compounds, 2.2% hits; AID 1456;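 active = thallium flux slope and its plate-corrected score both differing from the plate sample mean at a set confidence after two filtering rounds, in either direction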;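 note: slope of fluorescence scaled to starting intensity during 10 to 20 s after thallium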
Target sequence (Q9H2X9 whole entry, looked up): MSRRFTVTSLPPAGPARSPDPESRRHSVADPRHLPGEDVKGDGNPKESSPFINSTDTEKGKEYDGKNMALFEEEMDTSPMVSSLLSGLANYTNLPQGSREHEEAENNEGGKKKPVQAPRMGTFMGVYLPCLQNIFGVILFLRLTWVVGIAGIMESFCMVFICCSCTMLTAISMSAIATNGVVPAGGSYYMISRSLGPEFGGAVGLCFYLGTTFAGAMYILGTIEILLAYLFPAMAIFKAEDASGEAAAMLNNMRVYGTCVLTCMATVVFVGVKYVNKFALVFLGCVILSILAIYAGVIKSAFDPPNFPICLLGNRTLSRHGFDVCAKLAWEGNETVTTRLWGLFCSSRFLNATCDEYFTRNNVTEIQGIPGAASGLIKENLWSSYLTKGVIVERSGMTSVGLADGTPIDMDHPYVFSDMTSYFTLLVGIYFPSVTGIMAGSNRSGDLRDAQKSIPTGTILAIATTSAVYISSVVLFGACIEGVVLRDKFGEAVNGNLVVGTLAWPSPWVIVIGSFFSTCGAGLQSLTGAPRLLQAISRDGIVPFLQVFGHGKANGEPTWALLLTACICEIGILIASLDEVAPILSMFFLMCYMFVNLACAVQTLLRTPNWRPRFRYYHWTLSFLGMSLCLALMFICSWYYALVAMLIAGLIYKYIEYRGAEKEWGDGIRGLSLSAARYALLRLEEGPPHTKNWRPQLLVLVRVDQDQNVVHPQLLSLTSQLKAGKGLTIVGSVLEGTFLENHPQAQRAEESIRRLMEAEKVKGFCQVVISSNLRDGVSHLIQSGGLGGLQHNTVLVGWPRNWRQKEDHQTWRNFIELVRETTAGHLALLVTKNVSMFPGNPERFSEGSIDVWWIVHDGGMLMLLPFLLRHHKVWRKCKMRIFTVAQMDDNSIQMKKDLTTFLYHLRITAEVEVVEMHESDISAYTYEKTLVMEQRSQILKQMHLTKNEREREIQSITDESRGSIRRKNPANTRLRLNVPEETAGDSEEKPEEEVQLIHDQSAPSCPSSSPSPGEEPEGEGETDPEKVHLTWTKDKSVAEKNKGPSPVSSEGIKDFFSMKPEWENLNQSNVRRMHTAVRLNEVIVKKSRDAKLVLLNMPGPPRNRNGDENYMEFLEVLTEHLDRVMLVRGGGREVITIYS
KCC2 sec1 – confirmation of human KCC2 transport modulators. shares compounds with KCC2 mod. HEK293-KCC2, thallium flux, FluoZin2 fluorescence; hits give high values. normalised thallium flux (F/F0 slope) at 10 µM. 3,700 compounds, 15% hits;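 active = thallium flux slope above the same plate's solvent-only control mean plus 3 SD; inconclusive = the two replicate wells disagree; inactive = no significant difference from solvent-only control wells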
KCC2 bumet counter – bumetanide-insensitive thallium flux in KCC2 cells with ouabain, counter-screen; AID 1714; shares compounds with KCC2 mod; HEK293-KCC2 + bumetanide/ouabain, thallium flux FluoZin2; hits give high values; 3,700 compounds, 49% hits; normalized thallium flux at 10 µM;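 active = thallium entry rate above the same plate's blocked-transporter control wells by more than 3 SD; inconclusive = the two repeat wells disagree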;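 note: raw slope of fluorescence over initial fluorescence between 10 and 20 s after thallium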
KCC2 secondary2 – confirmation of human KCC2 transport modulators | 3,700 compounds, 23% hits | shares compounds with KCC2 mod | HEK293-KCC2, thallium flux FluoZin2 fluorescence; actives lie on both sides; F/F0 rise rate, 10–20 s post-thallium | normalized thallium flux at 10 µM | AID 1715;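 active = thallium flux slope more than 3 SD above or below the plate's solvent-only control mean, mostly below; inconclusive = the two repeat wells disagreed; inactive = no significant shift from solvent-only controls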;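 note: raw slope with 0.1% DMSO as baseline and bumetanide as block control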
HEK counter1 – counter-screen for KCC2 modulators: effect in parental HEK293 cells; shares compounds with KCC2 mod; thallium flux FluoZin2, ouabain; baseline-ratio fluorescence slope, 10–20 s after thallium; thallium flux rate (normalised fluorescence) at 10 µM; 3,700 compounds, 46% hits;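 active = thallium flux rate significantly above the same plate's solvent-only control wells, beyond their mean plus 3 SD; inconclusive = the two replicate wells gave conflicting results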
KCC2 ouabain – KCC2 (human) modulation, ouabain retest. HEK293-KCC2, thallium flux FluoZin2 fluorescence; bidirectional: low = inhibitor, high = activator. 3,700 compounds, 48% hits. raw Tl+ flux slope (below DMSO = inhibition, above = activation) at 10 µM. shares compounds with KCC2 mod. AID 1717;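 active = thallium flux slope beyond 3 SD from same-plate DMSO control mean in most replicates, usually higher, sometimes lower; inconclusive = repeat tests gave conflicting results; inactive = no significant difference from controls in most replicates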;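 note: slope of initial-normalized fluorescence between seconds 10 and 20 after thallium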
HEK293 Tl flux2 – parental HEK flux effect, counter-screen 2; shares compounds with KCC2 mod; HEK293 parental, thallium flux FluoZin-2 fluorescence slope; thallium flux slope at 10 µM; 3,700 compounds, 33% hits;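 active = thallium flux slope above the same plate's solvent-control mean plus 3 SD in both duplicate wells; inconclusive = duplicate wells that disagreed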;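 note: run without ouabain in cells lacking the KCC2 cotransporter; slope of fluorescence scaled to its starting value between 10 and 20 s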
* = called active by the depositor; ? = inconclusive; . = no result shown.

SMILES	Yeast growth inh	RAM inhibit	WT yeast gro inh	Yeast lifespan up	KCC2 mod	KCC2 sec1	KCC2 bumet counter	KCC2 secondary2	HEK counter1	KCC2 ouabain	HEK293 Tl flux2
O=c1c(C=NCCN2CCNCC2)c(O)n(C2CCCCC2)c(=O)n1C1CCCCC1	-51	3	14	-2	0.54	.	.	.	.	.	.
O=C1CSC2N1CCNC21CCCCC1 (stereo unspecified)	-25	0	29	-4	-0.032	.	.	.	.	.	.
O=P(C(c1ccc2c(c1)OCO2)N1CCOCC1)(N1CCOCC1)N1CCOCC1 (stereo unspecified)	4	0	14	-20	.	.	.	.	.	.	.
CC(C)NC(C)C(=O)c1ccc2ccccc2c1 (stereo unspecified)	.	1	-2	.	1.4	.	.	.	.	.	.
COc1cccc(/C=C2\N=C(c3cncc(Br)c3)OC2=O)c1	-31	3	7	11	-0.19	.	.	.	.	.	.
O=C1N(CN2CCOCC2)c2ccccc2C1(O)c1c[nH]c2ccccc12 (stereo unspecified)	-28	0	9	-10	.	0.0091	?	0.03	0.0074	0.021	0.011
CC1(c2ccccc2)NCCN2C(=O)CSC21 (stereo unspecified)	-14	1	25	1	-2.3	0.0086	0.0061	0.035	0.0045	0.02	0.011
O=c1c(C=NCc2cccs2)c(O)n(C2CCCCC2)c(=O)n1C1CCCCC1	-19	1	-18	-9	-3*	?	0.0044	0.03	0.0072	0.02	0.01
COc1cc2c3c(c1OC)-c1cc(O)ccc1CC3NCC2 (stereo unspecified)	4	1	5	-20	-1.2	.	.	.	.	.	.
